Laboratory results from publication PMC9122039 (Chembiochem : a European journal of chemical biology, 2022).
Where a SMILES comes first, the peptide text is derived from it. The star is where a group is joined. Cbz = O=C(OCc1ccccc1)*

What was measured:
Assay type in all cases: cell-based
[1] = tested on: proteasome (β2 and β5 subunits) in HEK-293T cells; details: then 3 at 500 nM 1 h; for increase of proteasome labeling over DMSO treated samples: modulator 25 μM 1 h; for effect of inhibitor on labeling by 3: inhibitor at two concentrations 1 h; for change of proteasome activity: modulator 5 μM 1 h
Outline: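 HEK-293T cells pre-treated 1 h with the test compound (stimulators and inhibitors, each at two concentrations) or DMSO. BODIPY-epoxomicin probe then added at 500 nM for 1 h (2 h total). Proteasome bound by the probe is resolved by SDS-PAGE and in-gel fluorescence is scanned. β2 and β5 band signals are quantified and normalised to DMSO; error bars are standard deviation.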

[2] = tested on: proteasome in HEK-293T cells; assay: Confocal microscopy with probe 3; details: modulator 25 μM 1 h, then 3 at 500 nM 1 h, PBS wash
Outline: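 HEK-293T cells on poly-D-lysine-coated glass coverslip chambers; test compound (proteasome stimulator or inhibitor) at 25 μM for 1 h, then BODIPY-epoxomicin probe at 500 nM for another hour. PBS wash removes extracellular or unbound probe. Controls: DMSO plus probe (basal activity) and DMSO without probe. Imaged by confocal in bright field and BodipyFL green channel, with overlay.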

[3] = tested on: proteasome in HEK-293T cells; assay: Flow cytometry with probe 3; details: modulator 1 h, then 3 for 1 h, rinsed with PBS
Outline: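 HEK-293T cells get the test compound (stimulator or inhibitor) for 1 h. The BODIPY-epoxomicin probe is then added and incubated another hour. Cells are pelleted and rinsed with PBS to remove unreacted probe. Probe fluorescence is measured by flow cytometry against DMSO-treated samples.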

`CCCCC/C=C\C/C=C\C/C=C\C/C=C\CCCC(=O)Nc1ccc(O)cc1` [AM-404] was tested, and the “increase of proteasome labeling over DMSO treated samples” value (shortened to “increase of proteasome labeling”) [1] was “at least 40%”.

With `CC(C)C[C@@H](C=O)NC(=O)[C@H](CC(C)C)NC(=O)[C@H](CC(C)C)NC(=O)OCc1ccccc1` [MG-132] (Cbz-Leu-Leu-Leu-aldehyde) the “change of intracellular fluorescent signal of 3 (confocal microscopy)” value [2] was “significantly decreased the signal”, the “change of fluorescent signal of 3 over DMSO treated samples (flow cytometry)” value (“change of fluorescent signal … (flow cytometry)” for short) [3] was “decrease” and the “effect of inhibitor on labeling by 3” value [1] was “prevented the binding of (3)”.

For `Clc1ccc(COC(Cn2ccnc2)c2ccc(Cl)cc2Cl)c(Cl)c1` (stereo not drawn) [MO, Miconazole], the “change of intracellular fluorescent signal of 3 (confocal microscopy)” value [2] was “remarkable increase in fluorescent signal”, the “change of fluorescent signal … (flow cytometry)” value [3] was “increase” and the “change of proteasome activity” value [1] was “significant increase in activity”. For the same compound, the “increase of proteasome labeling” value [1] was “at least 40%”.

With `CN1CCN(CCCN2c3ccccc3Sc3ccc(C(F)(F)F)cc32)CC1` [TFP, trifluoperazine] the “change of fluorescent signal … (flow cytometry)” value [3] was “increase”, the “change of proteasome activity” value [1] was “significant increase in activity” and the “increase of proteasome labeling” value [1] was “at least 40%”.

epoxomicin was tested, and the “effect of inhibitor on labeling by 3” value [1] was “prevented the binding of (3)”.
